Published values from different studies.
Target: Serine/threonine-protein kinase Sgk3 (SGK3, Homo sapiens, UniProt Q96BR1)
One construct used (Q96BR1 1-496): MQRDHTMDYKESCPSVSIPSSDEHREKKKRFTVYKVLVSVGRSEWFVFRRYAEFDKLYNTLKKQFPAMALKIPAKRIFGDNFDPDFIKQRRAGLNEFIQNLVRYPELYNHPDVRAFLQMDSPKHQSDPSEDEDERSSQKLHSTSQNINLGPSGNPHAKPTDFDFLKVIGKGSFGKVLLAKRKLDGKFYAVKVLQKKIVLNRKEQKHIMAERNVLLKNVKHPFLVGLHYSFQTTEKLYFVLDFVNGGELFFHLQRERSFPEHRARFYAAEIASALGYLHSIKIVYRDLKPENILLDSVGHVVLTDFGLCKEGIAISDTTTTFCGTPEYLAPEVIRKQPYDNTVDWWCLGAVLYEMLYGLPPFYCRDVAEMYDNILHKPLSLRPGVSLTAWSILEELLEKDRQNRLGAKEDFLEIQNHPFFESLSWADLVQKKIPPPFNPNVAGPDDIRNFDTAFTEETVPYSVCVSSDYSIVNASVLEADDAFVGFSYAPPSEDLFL

C[C@@H]1CCN(C(=O)CC#N)C[C@@H]1N(C)c1ncnc2[nH]ccc12 — remaining signal (cell-free assay; inhibitor; 0.5 µM): 98.1%
CNC(=O)c1cc(Oc2ccc(NC(=O)Nc3ccc(Cl)c(C(F)(F)F)c3)cc2)ccn1 — inhibition (enzyme activity; inhibitor; 0.3 µM): 14%
Cc1sc(C(=O)NC2COC2)cc1-n1cc(NC(=O)Nc2c(F)cccc2Cl)cn1 — remaining activity (enzyme activity; inhibitor; 10 µM): 90.1%
N#CCCc1ccc2c(c1)-c1[nH]c3ccc([N+](=O)[O-])cc3c1CC(=O)N2 — remaining signal (cell-free assay; 0.5 µM): 99.2%
O=C(Nc1cnn(-c2csc(C(=O)NC3COC3)c2)c1)Nc1c(F)cccc1Cl — remaining activity (enzyme activity; inhibitor; 5 µM): 95.3%
Nc1ncnc2occ(-c3ccc(NC(=O)Nc4cc(C(F)(F)F)ccc4F)cc3)c12 — remaining signal (cell-free assay; inhibitor; 20 µM): 6.6%
COc1cc2ncnc(Nc3ccc(Oc4ccccc4)cc3C)c2cc1OC — inhibition (enzyme activity; inhibitor; 1 µM): 0%
O=C1NC(=O)c2cc(Nc3ccc(F)cc3)c(Nc3ccc(F)cc3)cc21 — remaining signal (cell-free assay; 0.5 µM): 102%
CNC(=O)c1ccc(Nc2ncc(C(F)(F)F)c(NCc3nccnc3N(C)S(C)(=O)=O)n2)cc1 — remaining binding (cell-free assay; competition with immobilised ligand; 0.1 µM): 85%
CC(C)(O)[C@H]1CC[C@H](Nc2ccc3ncc(-c4cccc(C(F)(F)F)c4)n3n2)CC1 — remaining activity (enzyme activity; inhibitor; 1 µM): 95.8%
CCS(=O)(=O)c1cc2cc(C[C@@](O)(CC(C)(C)c3ccc(F)cc3C(N)=O)C(F)(F)F)[nH]c2cn1 — remaining binding (cell-free assay; competition with immobilised ligand; 1 µM): 79%
c1ccc(CNc2nc(N3CCOc4ccccc43)nc3c2CCCC3)cc1 — inhibition (target engagement in cells; inhibitor; chemoproteomics; 20 mM): -9%
Cn1nc(C(F)(F)F)cc1-c1cnc(N2CCc3cc(S(=O)(=O)Nc4c(F)cc(Cl)cc4F)cc(N4CCCC4=O)c32)nc1 — remaining binding (cell-free assay; competition with immobilised ligand; 1 µM): 78%
CNc1cccc2cc(C(=O)Nc3ccc(C(=O)O)cc3)c(=O)[nH]c12 — inhibition (enzyme activity; inhibitor; 10 µM): -2.1%
CCCS(=O)(=O)Nc1ccc(F)c(C(=O)c2c[nH]c3ncc(-c4ccc(Cl)cc4)cc23)c1F — inhibition (enzyme activity; inhibitor; 1 µM): < 10%
CCN(CC)CCNC(=O)c1c(C)[nH]c(/C=C2\C(=O)Nc3ccc(F)cc32)c1C — remaining signal (cell-free assay; 0.5 µM): 101%
CNCc1ccccc1-c1csc([C@@H](C)Nc2nc(C)nc3cc(OC)c(OC)cc23)c1 — remaining binding (cell-free assay; competition with immobilised ligand; 1 µM): 78%
Cc1ccc(Nc2nccc(N(C)c3ccc4c(C)n(C)nc4c3)n2)cc1S(N)(=O)=O — inhibition (enzyme activity; inhibitor; 10 µM): 13%
CO[C@@H](C)c1c(Nc2ccc([C@H](N(C)C(=O)C3CCS(=O)(=O)CC3)C(F)(F)F)cc2)cnc2cc(Cl)nn12 — remaining binding (cell-free assay; competition with immobilised ligand; 1 µM): 100%
CN1CC(Oc2cnc(C#N)cc2-c2ccn3nc(NC(=O)C4CC4)cc3c2)C1 — inhibition (enzyme activity; inhibitor; 1 µM): -3%
CCc1ccccc1C(=O)Nc1n[nH]c2c(C)c(F)c(C3C(C#N)=C(C)N(C)C(C)=C3C#N)cc12 — remaining binding (cell-free assay; competition with immobilised ligand; 1 µM): 91%
CC/C(=N\NC(=O)NCc1cccc(O)c1)c1ccc(O)c(C)c1O — inhibition (enzyme activity; inhibitor; 0.1 µM): 83.9%
O=C1CCc2cc(Nc3cc(OC4CCOCC4)c([N+](=O)[O-])cc3Cl)ccc2N1 — remaining binding (cell-free assay; competition with immobilised ligand; 1 µM): 100%
CCOc1cc(-c2nncn2C)ccc1Nc1ncc2cc(C)nc(NCC(C)(C)C)c2n1 — inhibition (enzyme activity; inhibitor; FRET; 1 µM): < 15%
